Assay results gathered from unrelated publications.
Compare with care: the assays were run in different laboratories.
Target: Protein kinase C zeta type (PRKCZ, Homo sapiens, UniProt Q05513)

Structure (SMILES)	test	conditions	quantity	value
Cc1ccc(Nc2nccc(N(C)c3ccc4c(C)n(C)nc4c3)n2)cc1S(N)(=O)=O	enzyme activity, inhibitor	10 µM	inhibition	-2%
CCCS(=O)(=O)Nc1ccc(F)c(C(=O)c2c[nH]c3ncc(-c4ccc(Cl)cc4)cc23)c1F	enzyme activity, inhibitor	1 µM	inhibition	< 20%
CCCOc1ccc(OC)c(F)c1C(=O)c1ccc(C(=O)N[C@@H]2CNC[C@H]2NC(=O)c2ccc3[nH]ncc3c2)cc1	enzyme activity, inhibitor	10 µM	remaining activity	60%
CCN(CC)CCNC(=O)c1c(C)[nH]c(/C=C2\C(=O)Nc3ccc(F)cc32)c1C	enzyme activity, inhibitor	10 µM	inhibition	-2%
CC(C)(C)c1nc(-c2cccc(NS(=O)(=O)c3c(F)cccc3F)c2F)c(-c2ccnc(N)n2)s1	enzyme activity, inhibitor, radiometric	1 µM	remaining activity	109%
COc1cc2ncnc(Nc3ccc(Oc4ccccc4)cc3C)c2cc1OC	enzyme activity, inhibitor	1 µM	inhibition	3%
O=C(Nc1cnn(-c2csc(C(=O)NC3COC3)c2)c1)Nc1c(F)cccc1Cl	enzyme activity, inhibitor	5 µM	remaining activity	93.6%
COc1cccc2c(NCc3ccccc3)nc(-n3c(N)nc4ccccc43)nc12	target engagement in cells, inhibitor, chemoproteomics	20 mM	inhibition	19.7%
Cn1c2c(c3ccc(Cl)c(Cl)c31)C(C#N)C1(CCCC1)NC2=O (centres unmarked)	thermal stability, DSF	10 µM	ΔTm	-0.2 °C
CN(c1ncccc1CNc1nc(Nc2ccc3c(c2)CC(=O)N3)ncc1C(F)(F)F)S(C)(=O)=O	enzyme activity, inhibitor	1 µM	inhibition	0%
COc1cc(Nc2cnc(C#N)c(O[C@H](C)CN(C)C)n2)ncc1-c1cnn(C)c1	enzyme activity, inhibitor, radiometric	1 µM	remaining activity	121%
Nc1nc(NC2CCCCC2)sc1C(=O)c1ccccc1	enzyme activity, inhibitor	10 µM	remaining activity	83%
Cn1c2c(c3ccccc31)C(C#N)C(C)(C)NC2=O (centres unmarked)	thermal stability, DSF	10 µM	ΔTm	-0.3 °C
Cc1sc(C(=O)NC2COC2)cc1-n1cc(NC(=O)Nc2c(F)cccc2Cl)cn1	enzyme activity, inhibitor	10 µM	remaining activity	104%
CCN(CC)c1ccc(C2=NNC(=O)CC2C)cc1[N+](=O)[O-] (centres unmarked)	enzyme activity, inhibitor	10 µM	remaining activity	102%
O=C1Nc2ccc(Cl)cc2C1=Cc1cc(Cl)c(O)c(Cl)c1	cell-free assay	0.5 µM	remaining signal	95.3%
FC(F)c1nc2ccccc2n1-c1nc(N2CCOCC2)nc(N2CCOCC2)n1	enzyme activity, inhibitor	10 µM	remaining activity	87%
COc1cc(-c2cc(-c3ccc(N4CCNCC4)cc3)cnc2C)cc(OC)c1OC	enzyme activity, inhibitor	0.1 µM	inhibition	5%
Cn1c2c(Cl)c(Cl)ccc2c2cc[nH]c(=O)c21	thermal stability, DSF	10 µM	ΔTm	0.4 °C
Cc1cc(NC(=O)c2cccc3cc(-c4cccc5[nH]nc(N)c45)ccc23)ccc1F	enzyme activity, inhibitor	0.1 µM	activity vs control	99%
Cn1c2c(Cl)c(Cl)ccc2c2cc(N)[nH]c(=O)c21	thermal stability, DSF	10 µM	ΔTm	0.1 °C
CC(C)c1ccc(NC(=O)c2cccs2)c(-c2nc3ccccc3[nH]c2=O)c1	enzyme activity, inhibitor	1 µM	activity vs control	97%
COc1cc(/C=C/C(=O)CC(=O)/C=C/c2ccc(O)c(OC)c2)ccc1O	enzyme activity, inhibitor	1 µM	activity vs control	94%
Cn1c2c(Cl)c(Cl)ccc2c2cn[nH]c(=O)c21	thermal stability, DSF	10 µM	ΔTm	0 °C
COc1cc(Cl)c(C(=O)N[C@@H](CN[C@H]2CC[C@@H](N)CC2)Cc2ccc(C#N)cc2)cc1-c1ccc(CN[C@H](C)c2ccc(C)cc2)o1	enzyme activity, inhibitor	1 µM	remaining activity	91%
c1ccc(CNc2nc(N3CCOc4ccccc43)nc3c2CCCC3)cc1	target engagement in cells, inhibitor, chemoproteomics	20 mM	inhibition	17.3%
